# In the library only some 2.2% were active in any assay of this set; here they are far more common.
# E-selectin induc: E-selectin induction on HUVECs; P16581; HUVEC E-selectin immunofluorescence imaging; normalized: neutral wells 0, TNF-alpha wells 100; activation, % at 7.58 µM; hit rate 0.37% among 260,000; AID 686992;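 active means mean E-selectin-positive cell signal at least 10% of the positive control, reached in at least 60% of replicates, without over 20% cell loss; inconclusive means no rule given, readout overlaps actives, possibly toxicity-flagged; inactive means the rest, including those meeting only one limit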
# Target sequence (P16581 whole entry, looked up): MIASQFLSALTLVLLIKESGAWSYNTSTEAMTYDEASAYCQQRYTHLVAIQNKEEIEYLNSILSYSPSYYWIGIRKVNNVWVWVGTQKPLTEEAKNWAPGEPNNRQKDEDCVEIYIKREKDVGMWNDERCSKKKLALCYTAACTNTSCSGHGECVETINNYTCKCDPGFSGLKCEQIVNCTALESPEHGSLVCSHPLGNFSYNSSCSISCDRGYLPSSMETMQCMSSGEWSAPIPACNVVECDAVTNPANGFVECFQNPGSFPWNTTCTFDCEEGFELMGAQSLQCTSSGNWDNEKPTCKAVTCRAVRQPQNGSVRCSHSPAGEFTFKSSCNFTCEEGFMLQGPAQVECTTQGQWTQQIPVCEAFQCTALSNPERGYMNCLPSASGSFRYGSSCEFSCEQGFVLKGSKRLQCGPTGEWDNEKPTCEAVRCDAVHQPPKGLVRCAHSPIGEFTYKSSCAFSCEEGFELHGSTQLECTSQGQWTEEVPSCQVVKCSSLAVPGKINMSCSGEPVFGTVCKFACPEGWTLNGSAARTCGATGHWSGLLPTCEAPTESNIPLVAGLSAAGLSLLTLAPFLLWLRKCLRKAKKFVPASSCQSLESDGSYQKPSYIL
#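 material = human umbilical vein endothelial cells (HUVEC), E-selectin induction | quantity = 3,000 cells/well | medium = EGM-2 growth medium on 0.1% gelatin-coated wells | technique = immunofluorescence imaging | read-out basis = % PE-positive cells | control set = TNF-alpha positive control, DMSO neutral control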
# DENV2 CPE rescue: DENV2-induced cell death inhibition; hit rate 1.7% among 350,000; DENV2-infected cells, cytopathic effect rescue, plate reader; CPE inhibition, % at 9.99 µM; in the data active means CPE inhibition above about 20%, passing the limit was not always enough; inconclusive means no clear call, values can overlap the other calls; tested in BHK-21 cells;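 further: 0% = median of neutral control wells and 100% = median of positive control wells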
# Statin myotox sup: protects C2C12 myotubes from simvastatin toxicity; rescue of ATP level, % at 7.49 µM; hit rate 0.78% among 330,000; ATP luminescence, 48 h; scaled: DMSO 0, geranylgeraniol control 100; AID 602340;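 active means mean ATP rescue above about 67%, or every replicate alone reaching that limit, limit read from the data, passing the limit was not always enough; inconclusive means no clear call, values can overlap the other calls; inactive means mean under the limit and some replicate under it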;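 further: myotubes were challenged with 10 µM simvastatin during compound exposure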
# An asterisk follows results filed as active; ? = inconclusive; · = not tested or not shown.
SMILES,E-selectin induc,DENV2 CPE rescue,Statin myotox sup
C/C(NCc1cccnc1)=C(\C#N)C(=O)NCc1ccccc1,·,·,104*
Cc1nn(C)cc1CNC(=O)Nc1ccc(Br)cc1Cl,·,·,4
CCC(=O)NC[C@H]1[C@@H](c2ccc(C3=CCCC3)cc2)[C@H](CO)N1C(C)=O,1,-8,-14
COc1ccc(CN(CCC(c2ccccc2)C2CCOC(C)(C)C2)C(C)=O)cc1 (configuration not stated),-1,102*,·
C/C=C/c1ccc2c(c1)O[C@@H](CN(C)C(=O)CN1CCOCC1)[C@H](C)CN([C@H](C)CO)S2(=O)=O,0,0,17
O=C(N[C@H]1C=C[C@@H](CC(=O)N2CCCCC2)O[C@@H]1CO)c1cccc(F)c1,1,11,-1
CC(C)(O)C#Cc1ccc([C@@H]2[C@H]3CN(S(C)(=O)=O)CCCCN3[C@H]2CO)cc1,0,·,6
COCC(=O)N1CCC2(CC1)CN(C(=O)Nc1ccccc1F)[C@H](CO)c1[nH]c3cc(OC)ccc3c12,0,25*,·
CC(C)C#Cc1cnc2c(c1)C(=O)N([C@@H](C)CO)C[C@H](C)[C@@H](CN(C)C(=O)Nc1ccccc1)O2,0,-4,11
O=C(c1ccncc1)N1CC(=O)N2[C@H](CO)[C@@H](c3ccc(-c4ccccc4F)cc3)[C@H]2C1,0,9,·
COc1ccc(C(=O)Cn2c(N3CCCCC3)nc3c2c(=O)n(C)c(=O)n3C)cc1OC,·,14,·
COc1ccc2c3c([nH]c2c1)[C@H](CO)N(Cc1cc(F)ccc1F)CC31CN(C(=O)CN(C)C)C1,0,26*,·
OCCN1CCN(c2ncnc3c2ncn3[C@H]2CN(Cc3ccc(Cl)cc3)C[C@@H](CO)O2)CC1,0,-7,1
O=c1cc(-c2ccc(O)cc2)oc2ccccc12,·,4,24
C[C@@H]1CN([C@@H](C)CO)C(=O)c2cc(NC(=O)CCC(F)(F)F)ccc2O[C@H]1CN(C)CC1CCCCC1,·,0,43
CCCNC(=O)Nc1ccc2c(c1)OC[C@@H](C)N(C(=O)C1CCC1)C[C@H](C)[C@H](OC)CN(C)C2=O,0,11,6
CSc1cccc(NC(=O)CC2Oc3ccccc3NC2=O)c1 (configuration not stated),·,37*,6
O=C(Cc1n[nH]c(=O)c2ccccc12)NCc1ccc(Cl)cc1,3,-2,4
COc1cccc(C2c3[nH]c4ccccc4c3C[C@H]3C(=O)N(c4ccccc4C(=O)N4CCC(C(=O)O)CC4)C(=O)N23)c1 (some centres not stated),·,83*,8
COc1ccc(S(=O)(=O)Nc2ccc3c(c2)CC(=O)N([C@H](C)CO)C[C@@H](C)[C@H](CN(C)Cc2ccc(-c4ccccc4)cc2)O3)cc1,0,57*,64
NC(=O)C(CCC(=O)c1ccc(Br)cc1)S(=O)(=O)c1ccccc1 (configuration not stated),-2,31*,·
Cc1ccc(S(=O)(=O)N2CCOCC2)cc1C(=O)NC1CCCCC1,·,·,71*
CCCC(=O)Nc1ccc2c(c1)C(=O)N(C)C[C@H](OC)[C@@H](C)CN(C(=O)C1CCCC1)[C@@H](C)CO2,0,-3,-8
C[C@@H]1CCCCO[C@@H](CN(C)C(=O)c2ccncc2)[C@H](C)CN([C@H](C)CO)C(=O)c2cc(NC(=O)CCC(F)(F)F)ccc2O1,0,0,·
CCCC(=O)Nc1ccc2c(c1)OC[C@H](C)N(Cc1ccccc1F)C[C@H](C)[C@H](OC)CN(C)C2=O,0,-7,33
SMILES,E-selectin induc,DENV2 CPE rescue,Statin myotox sup
COc1ccc(CN(C)C[C@H]2OCCCC[C@H](C)Oc3ccc(NS(=O)(=O)c4cccs4)cc3C(=O)N([C@H](C)CO)C[C@H]2C)cc1,0,52*,·
CC(=O)NCCC(=O)Nc1cc(S(=O)(=O)N2CCCCC2)ccc1N1CCCCC1,·,-1,4
O=C(NCc1ccccc1Cl)C1CCCN(c2ncnc3c2nc2n3CCCCC2)C1 (configuration not stated),0,2,-15
Cc1ccc(C(=O)c2sc3c(c2N)c(=O)[nH]c(=O)n3CCc2ccccc2)cc1,0,·,·
COc1ccccc1CN(C)C[C@H]1OCc2ccccc2-c2c(n(C)c3ccccc23)C(=O)N([C@H](C)CO)C[C@H]1C,4,27*,·
COCC(=O)Nc1ccc2c(c1)C(=O)N(C)[C@H]1CC[C@@H](CC(=O)NCC(F)(F)F)O[C@@H]1CO2,0,15,3
O=C(c1ccncc1)N1CC2(C1)[C@H](c1ccccc1)[C@@H](CO)N2CC1CCOCC1,0,73*,·
COc1cc(NC(=O)C/C(C)=N/NC(=O)C(=O)NC2CCCCC2)c(OC)cc1Cl,11,·,·
C[C@@H]1CN([C@H](C)CO)C(=O)c2cc(C#CC3(O)CCCC3)cnc2O[C@@H]1CN(C)Cc1cccnc1,4,25*,·
OCC[C@H]1C[C@@H](O)[C@H](O)[C@@]2(CCc3ccccc3CO2)O1,1,48*,-14
C[C@@H]1CN([C@@H](C)CO)C(=O)Cc2cc(NS(=O)(=O)c3ccc(Cl)cc3)ccc2O[C@H]1CN(C)S(=O)(=O)c1ccc(Cl)cc1,1,-14,-7
C[C@@H]1CCCCO[C@@H](CN(C)C(=O)C2CCCCC2)[C@H](C)CN([C@H](C)CO)C(=O)c2cc(NC(=O)Nc3cccc4ccccc34)ccc2O1,1,23*,·
C[C@H](CO)N1C[C@H](C)[C@H](CN(C)S(=O)(=O)c2cccs2)Oc2c(NC(=O)CCCCCC(=O)Nc3ccccc3N)cccc2C1=O,0,22*,·
COc1ccc(CC(=O)Nc2cccc(C(C)=O)c2)cc1S(=O)(=O)N1CCOCC1,0,?,1
COc1ccc2c3c([nH]c2c1)[C@@H](CO)N(C(=O)Nc1ccc(F)cc1)CC31CN(S(=O)(=O)c2ccccc2)C1,0,-3,·
CCCSc1nnc(CN2CCOCC2)n1C,·,·,111*
Cc1ccc(S(=O)(=O)N(C)C[C@@H]2Oc3ccc(NC(=O)c4ccncc4)cc3C(=O)N([C@H](C)CO)C[C@@H]2C)cc1,2,5,-5
C[C@@H]1CN([C@@H](C)CO)S(=O)(=O)c2ccc(C#Cc3cccnc3)cc2O[C@H]1CN(C)C,1,4,10
Cc1noc(C)c1NC(=O)N(C)C[C@@H]1OCCCC[C@H](C)Oc2ccc(NC(=O)CCC(F)(F)F)cc2C(=O)N([C@H](C)CO)C[C@H]1C,0,-6,·
COCC(=O)Nc1ccc2c(c1)[C@H]1C[C@@H](CC(=O)N3CCOCC3)O[C@@H](CO)[C@H]1O2,0,0,-1
C/C=C(\C)CN1CCC(n2nccc2NC(=O)CCc2ccccc2)CC1,0,101*,4
C[C@@H]1CN([C@@H](C)CO)C(=O)c2cc(NC(=O)CCN3CCOCC3)ccc2O[C@H]1CN(C)Cc1ccncc1,32*,?,-17
O=C(Nc1ccc(F)c(F)c1)C1CCCN(S(=O)(=O)c2cnc[nH]2)C1 (configuration not stated),·,·,97*
COc1ccc(CN(C)C[C@@H]2Oc3ccc(NS(=O)(=O)c4ccc(OC)cc4)cc3CC(=O)N([C@H](C)CO)C[C@@H]2C)cc1,0,-4,11
CNC[C@H]1OCCCC[C@H](C)Oc2ccc(NS(=O)(=O)c3cccs3)cc2C(=O)N([C@@H](C)CO)C[C@@H]1C,0,-1,·
SMILES,E-selectin induc,DENV2 CPE rescue,Statin myotox sup
CO[C@@H]1CN(C)C(=O)c2cc(NS(=O)(=O)CC(F)(F)F)ccc2OC[C@H](C)N(C(=O)NC(C)C)C[C@H]1C,0,11,-2
CCN1C(=O)[C@H]2[C@@H](c3ccc(OC)cc3)N3C(=O)CN(Cc4ccccc4)C(=O)[C@@]3(Cc3ccccc3)[C@H]2C1=O,0,·,10
C[C@H](CO)N1C[C@H](C)[C@@H](CN(C)C)Oc2ccc(NC(=O)Nc3cccc4ccccc34)cc2CC1=O,1,39*,-11
OC(CC1CC12c1ccccc1-c1ncccc12)(c1ccccc1)c1ccccc1 (configuration not stated),·,·,-5
Cc1ccc2c(c1)c1c(n2CC(O)Cn2ccnc2C)C(=O)CCC1 (configuration not stated),·,·,-3
CN1[C@@H]2Cn3c(ccc(C4=CCCC4)c3=O)[C@H]1[C@@H](C(=O)NC1Cc3ccccc3C1)[C@@H]2CO,0,2,-1

# Compound activity: PubChem BioAssay, Broad Institute
